Screening data as filed in PubChem BioAssay.
Measles CPE: protection of cells from measles virus; protection (pct of control), % at 4 µM; Measles virus-infected cells, CPE protection, absorbance; 140,000 compounds, 1.5% hits; AID 841; in the data active means protection mostly above about 24%, no sharp cut-off; inactive means mostly below about 26%
RAM network inh: inhibitors of the yeast RAM network. 190,000 compounds, 1.8% hits. AID 868. inhibition, % at 50 µM. S. cerevisiae dse1pr::URA3 reporter, 5-FOA growth OD615, 2 d; analog-sensitive cbk1-as2 kinase mutant strain;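 active means inhibition above a set limit, 3 SD over mean compound inhibition, cut at about 8.4% in these data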;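 further: 0% = DMSO-only wells with no growth and 100% = 10 µM 1-NA-PP1 full growth; inhibition rescues growth on 5-FOA so higher OD means more RAM inhibition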
Yeast growth inh: yeast BB579 growth reduction in restrictive medium. S. cerevisiae BB579 growth, OD615, 48 h. inhibition, % at 10 µM. 140,000 compounds, 0.51% hits. AID 804;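 active means inhibition above a set limit, 3 SD over the mean compound inhibition, cut at about 44% in these data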
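System: Saccharomyces cerevisiae DeaD strain BB579, replicative lifespan model yeast. Buffer or medium: restrictive glucose-based CSMM-D medium. Doses: one dose, 10 µM compound with 0.25% DMSO. Timing: 4 h preincubation and 48 h exposure at 30 °C. Detection: turbidity as optical density at 615 nm. Benchmarks: amphotericin B 10 µg/mL, positive.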
Yeast life ext: extends the lifespan of yeast; 130,000 compounds, 0.68% hits; inhibition of the nicotinamide effect, % at 10 µM; S. cerevisiae growth with nicotinamide, OD615; deaD strain in restrictive glucose medium; AID 775;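 active means inhibition above a set limit, placed 3 SD over the median of all compounds, cut at about 26% in these data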;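 further: 0% = nicotinamide-treated wells and 100% = cells grown without nicotinamide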
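assay system = DeaD-strain S. cerevisiae | buffer or medium = restrictive glucose medium | reagent = 1.5 mM nicotinamide | compound = 10 µM single point, 0.25% DMSO | incubation = 48 h compound exposure at 30 °C, humidified | signal = OD615 measurement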
hDAT+cocaine: changed human dopamine transporter uptake under cocaine IC80; Q01959; LLC-PK1 hDAT cells, [14C]-dopamine uptake with cocaine IC80; actives deviate in either direction; B-score at 10 µM; 110,000 compounds, 1.3% hits;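 active means Z score or B-score, a plate-position-corrected score, falls beyond the plate's 99.7% confidence bounds, in either direction; inactive means both scores lie inside the 99.7% bounds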;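 further: scored against the spread of the other compound wells on the same plate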
Target sequence (Q01959 whole entry, looked up): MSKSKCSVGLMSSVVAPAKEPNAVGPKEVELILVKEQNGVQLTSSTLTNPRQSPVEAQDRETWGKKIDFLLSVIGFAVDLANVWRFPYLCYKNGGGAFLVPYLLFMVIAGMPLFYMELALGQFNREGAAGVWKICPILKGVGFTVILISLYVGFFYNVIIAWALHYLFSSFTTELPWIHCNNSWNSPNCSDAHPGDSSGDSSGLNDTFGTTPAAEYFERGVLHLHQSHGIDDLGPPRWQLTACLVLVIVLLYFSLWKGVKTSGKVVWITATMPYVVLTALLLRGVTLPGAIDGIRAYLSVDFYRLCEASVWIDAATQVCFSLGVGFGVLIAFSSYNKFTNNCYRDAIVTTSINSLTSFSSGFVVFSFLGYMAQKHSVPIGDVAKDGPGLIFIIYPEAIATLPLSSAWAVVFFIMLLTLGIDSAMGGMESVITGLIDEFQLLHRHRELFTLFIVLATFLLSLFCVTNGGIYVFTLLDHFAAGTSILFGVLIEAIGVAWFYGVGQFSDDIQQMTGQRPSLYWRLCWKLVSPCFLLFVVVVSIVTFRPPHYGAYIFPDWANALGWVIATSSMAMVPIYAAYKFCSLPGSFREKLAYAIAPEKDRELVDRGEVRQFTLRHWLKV
WT yeast gro inh: growth inhibition of WT yeast, mitochondrial fusion screen. mitochondrial fusion phenotypic screen, WT strain. inhibition, % at 10 µM. 190,000 compounds, 2.1% hits. AID 1362; in the data active means inhibition above about 58%; tested in S. cerevisiae
An asterisk follows results filed as active; . = no result shown. Most compounds without a hit are left out; they make up all but 6.1% or so of the library.

SMILES	Measles CPE	RAM network inh	Yeast growth inh	Yeast life ext	hDAT+cocaine	WT yeast gro inh
O/N=C/c1cc(Br)cc(Br)c1OCc1ccccc1	2	4	-28	-5	-0.35	60*
C=CCONC(=O)c1cc(OCC(F)(F)F)ccc1OCC(F)(F)F	7	1	-29	-11	-0.008	-5
O=C(c1ccc(Br)o1)N1CCN(C/C=C/c2ccccc2)CC1	119*	2	-32	-2	1.4	13
O=C(O)CCc1ccc(-c2ccc(F)cc2)n1Cc1ccco1	1	5	-30	7	2	63*
CC(=O)N1CCCc2cc(S(=O)(=O)N3CCc4ccccc4C3)ccc21	6	-1	-22	-15	1.9	-8
C#CCSc1cc(C(F)(F)F)nc(-c2ccccn2)n1	.	1	.	.	.	25
COc1ccc(S(=O)(=O)N2CCc3ccccc32)cc1C(=O)OCc1c(C)noc1C	20	5	-52	-4	0.15	19
O=C(NCCNCCO)c1c(O)c2cccc3c2n(c1=O)CCC3	4	-1	-10	33*	-0.042	-6
O=C(NC(=S)Nc1ccccc1N1CCCCC1)c1ccccc1	.	3	.	.	.	67*
Cc1ccc(C(=O)OCn2ncc(Cl)c(Cl)c2=O)cc1	1	-2	86*	-12	-1.7	7
CCOc1cc(C2CC(=O)c3c(ccc4ccccc34)N2)ccc1O (stereo unspecified)	4	1	-21	-15	-1.6	14
Cc1cc(C)n(CCc2nc(-c3ccc(C(C)(C)C)cc3)cs2)n1	15	1	-19	-3	.	75*
C=CCNC(=O)c1sccc1Oc1ccc(F)cc1[N+](=O)[O-]	.	-1	.	.	.	-27
Cc1ccc(NC(=O)COC(=O)C2CC2(Cl)Cl)cc1C (stereo unspecified)	.	0	.	.	.	12
O=C(c1ccc(C(=O)N2CCCc3ccccc32)s1)N1CCCc2ccccc21	5	0	84*	-17	2.5	97*
O=C(c1ccc(COc2c(F)c(F)c(F)c(F)c2F)o1)N1CCOCC1	4	2	-32	-14	1	1
O=C(Nc1ccccc1N1CCCC1)c1cc2ccccc2o1	9	1	-46	-20	.	37
Cn1[nH]c(C(F)(F)F)cc1=O	.	1	.	.	.	5
CC(C)(C)NC(=O)C(c1ccncc1)N(C(=O)Cn1nnc(-c2ccc(F)cc2)n1)c1cccc(F)c1 (stereo unspecified)	.	4	.	.	.	-6
CCCCCC/C(=N\NS(C)(=O)=O)c1ccccc1	10	1	-58	-5	-0.24	-21
CC(C)Cc1nnc(NC(=O)c2cc(-c3ccccc3)nc3ccccc23)s1	44*	4	-12	-30	-2	13
CCOC(=O)Nc1ccc2c(COC(=O)CNS(=O)(=O)c3cccc(Br)c3)cc(=O)oc2c1	4	3	-14	3	.	-11
COc1ccc(/C=N/Nc2cc(N(C)C)nc(N(C)C)n2)cc1	4	-1	-3	-6	.	40
CCOC(=O)c1c(CN2CCOCC2)n(-c2ccccc2)c2cc(Br)c(O)cc12	16	2	11	-2	2.5	15
CC1(C)CC(=O)C2=C(C1)Nc1cc3c(cc1C2c1ccc2c(c1)OCO2)OCO3 (stereo unspecified)	12	2	-35	-9	0.23	-3
SMILES	Measles CPE	RAM network inh	Yeast growth inh	Yeast life ext	hDAT+cocaine	WT yeast gro inh
CCOCC(O)CSCc1ccc(Cl)cc1 (stereo unspecified)	27	-1	-37	-6	-0.51	0
COc1ccc(-c2nc3cc(NC(=O)c4ccc5c(c4)OCO5)ccc3o2)cc1	4	4	-1	-9	-9*	11
CC(C)c1ccccc1NC(=S)NC1CCCCC1	.	0	.	.	.	71*
CCCCOP(=O)(OCCCC)C(Nc1ccccc1)c1ccc2c(c1)OCO2 (stereo unspecified)	2	2	-48	23	.	65*
Cc1ccc(C(=O)C(c2ccccc2)N2Cc3ccccc3C2=N)cc1 (stereo unspecified)	4	-1	-28	-2	.	70*
O=C(NNc1nc(-c2ccccc2)c2cc(Br)ccc2n1)c1ccc(S(=O)(=O)N2CCOCC2)cc1	10	7	-35	5	.	-5
COc1cccc(OCCN2CCN(c3ncnc4c3cnn4-c3ccccc3)CC2)c1	6	-1	-37	-9	0.63	59*
O=C(c1ccc(Cl)c(Cl)c1)N1CCC(=O)N(C(COCc2cccc(C(F)(F)F)c2)Cc2ccccc2)CC1 (stereo unspecified)	7	9.0*	-39	7	-0.57	32
COc1cc(NS(=O)(=O)c2ccc(NC(=O)/C=C/c3cccc([N+](=O)[O-])c3)cc2)ncn1	.	8.9*	.	.	.	4
CCc1ccc2c(c1)CCCN2C(=O)c1ccccc1C(=O)O	25	0	-42	34*	0.44	1
COc1ccc(N2C(C(C)=O)=NN(c3ccccc3)C2c2cccs2)cc1 (stereo unspecified)	7	-1	-58	2	1.4*	20
O=c1[nH]c2ccccc2c(O)c1-c1cc2ccccc2oc1=O	.	7	.	.	.	-11
CCO[C@H]1OC(C(=O)NCc2nc3ccccc3[nH]2)=C[C@@H](c2ccc3c(c2)OCO3)[C@@H]1CCCO	.	.	.	.	2.7*	.
CN(c1cccc(NC(=O)COc2ccc(Cl)cc2Cl)c1)S(C)(=O)=O	2	8.8*	-23	.	-0.5	-12
Cc1ccc(/C=C2/SC(=S)N(CC(=O)Nc3ncc(Cc4ccc(C)cc4)s3)C2=O)cc1	5	11*	-48	-10	0.15	-5
CSCCC(NC(=O)/C(=C\c1ccc(Cl)cc1)NC(=O)c1ccccc1)C(=O)O (stereo unspecified)	.	0	.	.	.	-3
CCOC(=O)c1nnn(-c2nonc2N)c1CN1CCc2ccccc2C1	38	-1	-38	62*	-0.43	1
COc1ccc(OC)c(NC(=S)NCc2cccnc2)c1	9	1	-44	3	.	-14
COc1cccc(-c2nn(C)c3sc(C(=O)NCc4ccc(C)o4)cc23)c1	19	11*	-48	-26	2	5
CCOc1ccccc1OCCCCCc1c(C)n[nH]c1C	27	-1	-19	-7	0.61	.
CCOc1ccccc1N1CCN(C(=O)Nc2ccc(Cl)c(Cl)c2)CC1	8	0	-38	-22	.	68*
COc1ccccc1CC(=O)Nc1ccc2c(c1)C(=O)NC2=O	.	5	.	.	.	-16
O=C(c1cccc(COc2ccc(Cl)cc2Cl)c1)N1CCN(c2ccccn2)CC1	8	1	-37	-13	0.75	77*
CCOC(=O)c1sc(=S)sc1SCc1cccc(C(F)(F)F)c1	11	8.9*	-51	0	0.9	21
CNC(=O)COC(=O)c1ccccc1Nc1ccccc1	.	0	.	.	.	-8
C=CCn1c(SCC(=O)NCC2CCCO2)nc2scc(-c3ccco3)c2c1=O (stereo unspecified)	2	8	-56	-7	2.6*	5
Clc1nc(CN2CCCCC2)nc2sc3c(c12)CCC3	.	1	.	.	.	18
